The source of these data is ChEMBL document CHEMBL5653631, “A Potent and Selective ULK1 Inhibitor Suppresses Autophagy and Sensitizes Cancer Cells to Nutrient Stress” (iScience, 2018).

Assay [1] has as its target Cyclin-dependent kinase 4 (Homo sapiens) (UniProt P11802). The experiment in a line: Inhibition of human recombinant CDK4 at 40 nM in presence of ATP by radiometric assay relative to control.
The target in assay [2] is T1, Ephrin type-A receptor 3 (Homo sapiens) (UniProt P29320).
T1 sequence (whole entry): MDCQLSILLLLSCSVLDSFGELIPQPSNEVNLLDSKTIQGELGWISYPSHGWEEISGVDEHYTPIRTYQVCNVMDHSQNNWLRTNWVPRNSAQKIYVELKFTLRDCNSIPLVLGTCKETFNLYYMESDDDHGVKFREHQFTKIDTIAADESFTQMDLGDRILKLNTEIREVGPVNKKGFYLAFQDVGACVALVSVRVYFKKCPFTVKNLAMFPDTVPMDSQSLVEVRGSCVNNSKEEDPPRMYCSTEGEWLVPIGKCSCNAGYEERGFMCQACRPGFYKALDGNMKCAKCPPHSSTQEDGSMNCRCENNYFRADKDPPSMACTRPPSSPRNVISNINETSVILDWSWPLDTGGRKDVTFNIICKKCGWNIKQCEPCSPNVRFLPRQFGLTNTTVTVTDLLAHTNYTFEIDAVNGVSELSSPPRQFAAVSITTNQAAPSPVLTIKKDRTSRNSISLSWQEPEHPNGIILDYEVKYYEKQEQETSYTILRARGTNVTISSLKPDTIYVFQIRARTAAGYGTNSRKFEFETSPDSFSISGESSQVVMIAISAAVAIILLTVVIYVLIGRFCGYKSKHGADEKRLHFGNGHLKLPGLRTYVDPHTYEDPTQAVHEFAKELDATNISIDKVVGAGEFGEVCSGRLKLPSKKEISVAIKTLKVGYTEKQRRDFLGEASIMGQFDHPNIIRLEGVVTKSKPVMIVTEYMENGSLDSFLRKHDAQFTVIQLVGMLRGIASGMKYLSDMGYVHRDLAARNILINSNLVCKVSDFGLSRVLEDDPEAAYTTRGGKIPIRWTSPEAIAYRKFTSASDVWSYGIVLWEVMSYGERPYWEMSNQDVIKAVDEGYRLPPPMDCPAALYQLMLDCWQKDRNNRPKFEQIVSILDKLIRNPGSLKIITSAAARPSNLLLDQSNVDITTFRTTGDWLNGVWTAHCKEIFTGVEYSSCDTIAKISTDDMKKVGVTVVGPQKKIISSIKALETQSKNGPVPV
The experiment in a line: Inhibition of human recombinant EphA3 at 40 nM in presence of ATP by radiometric assay relative to control.

The target of assay [3] is Receptor-interacting serine/threonine-protein kinase 2 (Homo sapiens) (UniProt O43353). The experiment in a line: Inhibition of human recombinant RIPK2 at 40 nM in presence of ATP by radiometric assay relative to control.
Assay [4] has as its target Ribosomal protein S6 kinase alpha-6 (Homo sapiens) (UniProt Q9UK32). The assay can be described thus: Inhibition of human recombinant RSK4 at 40 nM in presence of ATP by radiometric assay relative to control.
Assay [5] concerns the target T2, Serine/threonine-protein kinase ICK (Homo sapiens) (UniProt Q9UPZ9).
T2 sequence (whole entry): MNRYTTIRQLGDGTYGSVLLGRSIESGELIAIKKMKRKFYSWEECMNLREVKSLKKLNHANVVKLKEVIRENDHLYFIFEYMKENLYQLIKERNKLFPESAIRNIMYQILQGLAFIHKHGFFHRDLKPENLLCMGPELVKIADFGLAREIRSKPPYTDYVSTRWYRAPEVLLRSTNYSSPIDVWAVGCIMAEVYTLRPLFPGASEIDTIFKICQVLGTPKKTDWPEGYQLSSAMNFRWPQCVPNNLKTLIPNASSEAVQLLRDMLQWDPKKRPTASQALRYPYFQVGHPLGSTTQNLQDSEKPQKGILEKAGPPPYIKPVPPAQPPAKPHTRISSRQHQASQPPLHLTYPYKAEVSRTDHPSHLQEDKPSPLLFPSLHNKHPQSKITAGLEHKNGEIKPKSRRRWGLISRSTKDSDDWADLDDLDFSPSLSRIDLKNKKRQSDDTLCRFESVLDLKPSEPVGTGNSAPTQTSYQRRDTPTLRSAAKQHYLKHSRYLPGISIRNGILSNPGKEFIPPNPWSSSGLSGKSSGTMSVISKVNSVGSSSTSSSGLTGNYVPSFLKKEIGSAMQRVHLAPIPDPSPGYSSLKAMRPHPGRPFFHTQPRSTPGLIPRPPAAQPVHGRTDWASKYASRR
The assay can be described thus: Inhibition of human recombinant ICK at 40 nM related to control ULK1.

The target in assay [6] is Serine/threonine-protein kinase PRP4 homolog (Homo sapiens) (UniProt Q13523). The assay can be described thus: Inhibition of human recombinant PRP4 at 40 nM related to control ULK1.
Sequence of Serine/threonine-protein kinase PRP4 homolog (Homo sapiens) (Q13523 whole entry): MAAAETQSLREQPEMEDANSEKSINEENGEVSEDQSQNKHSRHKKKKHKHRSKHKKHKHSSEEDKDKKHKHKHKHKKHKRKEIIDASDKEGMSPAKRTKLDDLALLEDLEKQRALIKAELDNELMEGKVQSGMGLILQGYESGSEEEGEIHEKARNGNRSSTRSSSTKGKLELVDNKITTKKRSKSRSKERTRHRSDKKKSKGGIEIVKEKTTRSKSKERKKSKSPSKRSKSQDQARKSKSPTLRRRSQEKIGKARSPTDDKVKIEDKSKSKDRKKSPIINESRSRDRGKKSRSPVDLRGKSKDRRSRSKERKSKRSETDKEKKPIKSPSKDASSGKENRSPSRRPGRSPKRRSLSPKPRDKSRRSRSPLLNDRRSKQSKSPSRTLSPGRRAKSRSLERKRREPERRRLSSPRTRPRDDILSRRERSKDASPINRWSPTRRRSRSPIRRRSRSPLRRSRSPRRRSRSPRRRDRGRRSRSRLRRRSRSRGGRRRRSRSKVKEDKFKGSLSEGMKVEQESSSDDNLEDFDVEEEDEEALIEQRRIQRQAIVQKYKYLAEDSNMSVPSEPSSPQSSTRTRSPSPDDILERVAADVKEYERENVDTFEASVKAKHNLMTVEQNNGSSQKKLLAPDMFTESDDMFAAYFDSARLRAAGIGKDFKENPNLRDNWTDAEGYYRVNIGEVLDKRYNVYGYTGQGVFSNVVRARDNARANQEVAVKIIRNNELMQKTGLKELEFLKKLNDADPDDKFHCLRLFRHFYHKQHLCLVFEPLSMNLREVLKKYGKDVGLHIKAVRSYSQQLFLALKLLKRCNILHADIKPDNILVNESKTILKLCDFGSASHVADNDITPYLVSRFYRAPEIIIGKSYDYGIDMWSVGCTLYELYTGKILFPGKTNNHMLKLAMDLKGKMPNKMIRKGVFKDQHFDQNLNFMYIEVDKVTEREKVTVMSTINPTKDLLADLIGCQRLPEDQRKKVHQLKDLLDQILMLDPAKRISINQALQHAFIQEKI
The target of assay [7] is Non-receptor tyrosine-protein kinase TYK2 (Homo sapiens) (UniProt P29597). The assay can be described thus: Inhibition of human recombinant TYK2 at 40 nM related to control ULK1.
Sequence of Non-receptor tyrosine-protein kinase TYK2 (Homo sapiens) (P29597 whole entry): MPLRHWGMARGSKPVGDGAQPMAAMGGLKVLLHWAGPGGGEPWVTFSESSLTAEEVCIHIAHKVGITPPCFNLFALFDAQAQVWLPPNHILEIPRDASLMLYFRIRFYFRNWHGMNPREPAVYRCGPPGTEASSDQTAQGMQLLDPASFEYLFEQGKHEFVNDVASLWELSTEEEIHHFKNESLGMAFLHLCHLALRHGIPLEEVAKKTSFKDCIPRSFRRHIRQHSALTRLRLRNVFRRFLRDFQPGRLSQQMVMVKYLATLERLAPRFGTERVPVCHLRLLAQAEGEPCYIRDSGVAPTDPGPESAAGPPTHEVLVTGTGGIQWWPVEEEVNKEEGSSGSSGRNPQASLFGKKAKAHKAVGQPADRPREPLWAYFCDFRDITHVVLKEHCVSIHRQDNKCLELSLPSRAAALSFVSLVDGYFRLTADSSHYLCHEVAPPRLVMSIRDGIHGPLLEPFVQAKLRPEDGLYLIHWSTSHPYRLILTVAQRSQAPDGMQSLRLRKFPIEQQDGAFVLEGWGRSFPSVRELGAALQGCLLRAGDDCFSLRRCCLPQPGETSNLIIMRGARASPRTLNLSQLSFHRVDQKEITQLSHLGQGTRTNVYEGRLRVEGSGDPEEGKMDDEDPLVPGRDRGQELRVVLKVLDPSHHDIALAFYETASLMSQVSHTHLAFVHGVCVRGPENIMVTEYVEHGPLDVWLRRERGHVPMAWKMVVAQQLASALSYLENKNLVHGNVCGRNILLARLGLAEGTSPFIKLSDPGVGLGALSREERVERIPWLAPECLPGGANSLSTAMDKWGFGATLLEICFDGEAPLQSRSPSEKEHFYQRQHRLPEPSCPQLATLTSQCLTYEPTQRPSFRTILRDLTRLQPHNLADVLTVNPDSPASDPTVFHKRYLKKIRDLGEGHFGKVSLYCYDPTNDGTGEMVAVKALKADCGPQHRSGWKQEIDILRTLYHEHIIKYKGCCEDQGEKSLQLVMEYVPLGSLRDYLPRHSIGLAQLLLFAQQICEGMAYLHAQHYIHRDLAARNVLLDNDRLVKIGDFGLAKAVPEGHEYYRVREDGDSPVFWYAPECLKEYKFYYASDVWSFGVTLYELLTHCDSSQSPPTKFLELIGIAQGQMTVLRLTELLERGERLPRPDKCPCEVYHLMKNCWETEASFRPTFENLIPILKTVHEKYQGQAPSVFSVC
Assay [8] addresses Serine/threonine-protein kinase WNK2 (Homo sapiens) (UniProt Q9Y3S1). The experiment in a line: Inhibition of human recombinant Wnk2 at 40 nM related to control ULK1.
Assay [9] has as its target Cyclin-dependent kinase-like 3 (Homo sapiens) (UniProt Q8IVW4). The assay can be described thus: Inhibition of human recombinant CDKL3 at 500 nM in presence of ATP by radiometric assay relative to control.
In assay [10] the target is RAC-alpha serine/threonine-protein kinase (Homo sapiens) (UniProt P31749). The experiment in a line: Inhibition of human recombinant AKT1 at 15 nM in presence of ATP by radiometric assay relative to control. In a few lines: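 Panel of 327 recombinant human kinases in radiometric activity assays, each screened in duplicate at a single inhibitor concentration; percent activity remaining relative to vehicle control, percent inhibition taken as 100 minus activity remaining.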
Sequence of RAC-alpha serine/threonine-protein kinase (Homo sapiens) (P31749 whole entry): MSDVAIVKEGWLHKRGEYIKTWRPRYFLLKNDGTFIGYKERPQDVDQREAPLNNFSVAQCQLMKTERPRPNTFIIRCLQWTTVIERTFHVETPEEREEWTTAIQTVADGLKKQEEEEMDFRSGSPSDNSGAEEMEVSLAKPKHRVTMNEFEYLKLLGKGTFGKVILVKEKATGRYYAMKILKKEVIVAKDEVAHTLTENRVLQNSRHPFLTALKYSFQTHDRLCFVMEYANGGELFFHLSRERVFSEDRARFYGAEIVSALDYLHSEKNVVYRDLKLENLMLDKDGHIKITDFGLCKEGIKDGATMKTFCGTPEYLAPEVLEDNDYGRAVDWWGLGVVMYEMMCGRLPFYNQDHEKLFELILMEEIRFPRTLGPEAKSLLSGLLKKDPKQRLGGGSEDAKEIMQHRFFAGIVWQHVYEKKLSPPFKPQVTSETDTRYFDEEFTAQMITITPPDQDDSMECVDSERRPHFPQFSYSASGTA

The target in assay [11] is Serine/threonine-protein kinase PLK3 (Homo sapiens) (UniProt Q9H4B4). The assay can be described thus: Inhibition of human recombinant PLK3 at 15 nM in presence of ATP by radiometric assay relative to control.

Sequence of Serine/threonine-protein kinase WNK2 (Homo sapiens) (Q9Y3S1 whole entry): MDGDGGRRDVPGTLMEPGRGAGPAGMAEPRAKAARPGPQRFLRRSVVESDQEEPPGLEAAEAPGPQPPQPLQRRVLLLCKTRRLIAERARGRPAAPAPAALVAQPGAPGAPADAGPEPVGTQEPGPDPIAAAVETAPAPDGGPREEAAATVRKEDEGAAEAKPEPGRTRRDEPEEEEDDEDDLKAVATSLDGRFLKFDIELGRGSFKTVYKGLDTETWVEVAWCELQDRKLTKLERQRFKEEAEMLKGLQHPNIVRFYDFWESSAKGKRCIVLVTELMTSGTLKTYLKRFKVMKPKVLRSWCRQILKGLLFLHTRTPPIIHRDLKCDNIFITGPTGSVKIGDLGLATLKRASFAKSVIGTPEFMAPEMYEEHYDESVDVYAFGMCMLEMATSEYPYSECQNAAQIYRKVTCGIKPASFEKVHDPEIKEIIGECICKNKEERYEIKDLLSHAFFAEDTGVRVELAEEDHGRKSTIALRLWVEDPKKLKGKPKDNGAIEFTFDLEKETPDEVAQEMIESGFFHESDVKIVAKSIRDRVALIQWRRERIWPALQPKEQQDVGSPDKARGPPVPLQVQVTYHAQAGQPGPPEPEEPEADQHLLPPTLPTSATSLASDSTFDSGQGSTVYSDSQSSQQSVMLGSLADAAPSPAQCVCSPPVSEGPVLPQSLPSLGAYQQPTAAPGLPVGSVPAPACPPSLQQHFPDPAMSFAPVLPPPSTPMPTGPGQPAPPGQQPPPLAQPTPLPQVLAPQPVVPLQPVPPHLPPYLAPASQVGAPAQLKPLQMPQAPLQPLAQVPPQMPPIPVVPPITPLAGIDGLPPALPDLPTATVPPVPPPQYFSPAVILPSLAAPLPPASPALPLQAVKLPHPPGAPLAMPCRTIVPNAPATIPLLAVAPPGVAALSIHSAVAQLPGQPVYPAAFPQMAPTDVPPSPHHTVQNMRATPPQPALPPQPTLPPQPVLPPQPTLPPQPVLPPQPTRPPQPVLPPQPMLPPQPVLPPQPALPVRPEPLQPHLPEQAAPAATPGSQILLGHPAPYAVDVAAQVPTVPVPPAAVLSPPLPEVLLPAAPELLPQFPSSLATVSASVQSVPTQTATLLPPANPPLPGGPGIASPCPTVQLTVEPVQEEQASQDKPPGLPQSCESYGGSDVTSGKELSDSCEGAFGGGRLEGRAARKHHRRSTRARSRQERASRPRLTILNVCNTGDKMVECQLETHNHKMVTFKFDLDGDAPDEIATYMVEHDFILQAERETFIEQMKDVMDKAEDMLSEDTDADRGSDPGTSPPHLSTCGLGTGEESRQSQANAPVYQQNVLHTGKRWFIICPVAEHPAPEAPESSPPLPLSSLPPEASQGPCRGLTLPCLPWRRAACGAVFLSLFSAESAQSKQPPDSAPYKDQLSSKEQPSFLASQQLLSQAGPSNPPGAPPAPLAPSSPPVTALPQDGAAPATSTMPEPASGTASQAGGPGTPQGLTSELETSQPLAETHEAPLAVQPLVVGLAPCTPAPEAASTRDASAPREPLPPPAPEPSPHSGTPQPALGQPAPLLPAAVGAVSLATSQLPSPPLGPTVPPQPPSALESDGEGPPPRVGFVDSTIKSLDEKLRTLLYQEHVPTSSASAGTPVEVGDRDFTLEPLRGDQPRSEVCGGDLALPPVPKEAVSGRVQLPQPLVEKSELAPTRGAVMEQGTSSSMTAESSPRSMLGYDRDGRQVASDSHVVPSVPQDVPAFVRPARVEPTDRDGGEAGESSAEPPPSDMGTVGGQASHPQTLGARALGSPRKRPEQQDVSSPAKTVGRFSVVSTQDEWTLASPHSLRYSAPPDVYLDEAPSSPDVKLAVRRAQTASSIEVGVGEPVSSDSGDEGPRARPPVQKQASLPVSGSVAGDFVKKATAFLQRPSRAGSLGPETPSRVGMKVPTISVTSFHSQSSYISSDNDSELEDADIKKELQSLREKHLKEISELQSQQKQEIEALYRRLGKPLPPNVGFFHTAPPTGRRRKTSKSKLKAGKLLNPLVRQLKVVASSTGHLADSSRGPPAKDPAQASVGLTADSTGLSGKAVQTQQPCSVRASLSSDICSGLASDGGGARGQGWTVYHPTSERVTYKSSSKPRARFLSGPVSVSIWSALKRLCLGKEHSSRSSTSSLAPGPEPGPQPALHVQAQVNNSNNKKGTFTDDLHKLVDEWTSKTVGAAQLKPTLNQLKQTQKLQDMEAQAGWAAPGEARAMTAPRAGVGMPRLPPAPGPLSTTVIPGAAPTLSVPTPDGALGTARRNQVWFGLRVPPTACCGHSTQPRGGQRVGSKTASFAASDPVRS

In the case of `O=C(N[C@@H](C1CC1)C(F)(F)F)c1cc(-c2cnn3cc(-c4ccc(F)cc4)cnc23)cs1`, the inhibition (commonly the relative decrease from the control value, in per cent) is 0% in [1], 15% in assay [2], 30% in assay [3] and 0% in assay [4]. The fold change (FC) in assay [5] came out at 0; in assay [6], 0.08; in [7], 0.01; in assay [8], 0.04.
For the molecule `CNC(=O)c1ccccc1Oc1nc(Nc2cc(OC)c(OC)c(OC)c2)ncc1Br`, the inhibition in assay [9] amounted to 0%.
In the case of `CC(C)[C@H](NC(=O)c1cc(-c2cnn3cc(-c4ccc(OCCN5CCCCC5)cc4)cnc23)cs1)C(F)(F)F`, the inhibition is 0% in assay [10] and 3% in assay [11].
